Assay outcomes as filed in PubChem BioAssay.
Sampled rows, rich in hits. Any-hit rate of the full collection: about 1.9%.
IDE cell inh: human IDE inhibitors in live cells, primary screen, fluorescence polarization, HEK cells, FAbetaB substrate. Insulin-degrading enzyme (Homo sapiens), P14735. FAbetaB cleavage. inhibition, % at 5.59 µM. 0.41% of 320,000 active. AID 434962, 2010;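 active means percent inhibition above the average of all tested compounds plus 3 SD, set per screening campaign, cut at about 16% in these data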;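 further: IDE supplied by intact live HEK cells; FP after avidin binding of uncleaved biotin substrate so inhibition keeps polarization high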
IDE cell activ: human IDE activators in live cells, primary screen, fluorescence polarization, HEK cells, FAbeta-B substrate. Insulin-degrading enzyme (Homo sapiens), P14735. FAbeta-B cleavage; 0% vehicle, 100% cell-free pure enzyme wells. activation, % at 5.96 µM. 0.073% of 340,000 active. AID 493087, 2011;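 active means activation above the mean of all tested compounds plus 3 SD, set per screening campaign, cut at about 17% in these data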
PHOSPHO1 block: PubChem AID 1565. Phosphoethanolamine/phosphocholine phosphatase (Homo sapiens), Q8TCT1. recombinant PHOSPHO1, absorbance phosphatase assay. inhibition, % at 13.3 µM. 1.1% of 290,000 active; in the data active means inhibition above about 60%
procasp3 activ: activators of human procaspase-3 D3A mutant, primary screen, biochemical, absorbance, PC-3 D3A mutant, single concentration | recombinant procaspase-3 D3A, Ac-DEVD-pNA absorbance 405 nm | Caspase-3 (Homo sapiens), P42574 | 0.11% of 330,000 active | activation, % at 8.5 µM;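 active means activation above the mean of all tested compounds plus 3 SD, cut at about 21% in these data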
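material = Procaspase-3 D3A mutant | probe or stimulus = Ac-DEVD-pNA | compound = single dose, 8.5 µM nominal compound, 0.8% DMSO | timing = 1 h preincubation, 2 h reaction | measured by = 405 nm absorbance of p-nitroaniline, reads at 0 and 120 min | benchmarks = DMSO-only low control, 5 µM PC-3 D3A high control | repeats = singlicate, each compound tested once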
procasp7 counter: procaspase-7 activators, primary screen, counter-screen for procaspase-3 activator project, biochemical, absorbance, HTS, human; recombinant procaspase-7, Ac-DEVD-pNA absorbance 405 nm; D23A/D198A/D206A triple mutant, cannot self-cleave; scale: DMSO 0, 5 µM enzyme 100; activation, % at 8.5 µM; 0.093% of 330,000 active;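 active means percent activation above the screen-wide mean plus 3 SD, cut at about 25% in these data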
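Test system: Procaspase-7 triple mutant (PC-7 D3A). Also added: Ac-DEVD-pNA substrate, 400 µM as added. Schedule: 1 h enzyme–compound preincubation and 2 h substrate reaction, both 25 °C. Signal: p-Nitroaniline absorbance at 405 nm, read at 0 and 120 min. Control set: low DMSO alone, high DMSO plus 5 µM PC-7.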
UBC13 inh: UBC13 polyubiquitin chain formation inhibitors, primary screen, biochemical, TR-FRET, uHTS | Ubiquitin-conjugating enzyme E2 N (Homo sapiens), P61088 | inhibition, % at 20 µM | 0.47% of 330,000 active | AID 485273, 2010; in the data active means inhibition above about 45%, passing the limit was not always enough
Casp3 counter: CASP3 inhibitor validation, counterassay for project on UBE2N polyubiquitination blockers, biochemical, one dose. inhibition, % at 20 µM. Recombinant caspase-3, Caspase-Glo 3/7 luminescence, 60 min. shares compounds with UBC13 inh. AID 488856, 2010. 4% of 1,400 active;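 active means mean inhibition across replicates above about 26%, limit read from the data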
UBC13 conf: UBC13 polyubiquitination inhibitors, single-point retest, confirmation, biochemical, TR-FRET, single concentration. shares compounds with UBC13 inh. inhibition, % at 10 µM. 68% of 1,400 active; in the data active means inhibition above about 45%
Hits are given with their value; n = inactive; x = no result given.

SMILES	IDE cell inh	IDE cell activ	PHOSPHO1 block	procasp3 activ	procasp7 counter	UBC13 inh	Casp3 counter	UBC13 conf
CC1CCN(C(=O)CCC(=O)Nc2nnc(C3CCCCC3)s2)CC1	n	n	n	n	n	n	x	x
Cc1cccc2c1c(N=NC(N)=S)c(O)n2C1OC(CO)C(O)C(O)C1O (stereo unspecified)	n	n	x	n	n	67	n	97
CCN(C(=O)c1cnc(OC)cc1C(F)(F)F)c1ccc(Cl)cc1Cl	n	n	n	n	n	n	x	x
CCOC(=O)C1C(=O)NC(C(=O)OCC)(C(=O)OCC)C1CC (stereo unspecified)	x	n	x	x	x	x	x	x
C/C(=N\NC(=O)CSCc1ccc([N+](=O)[O-])cc1)c1ccccc1	n	n	n	n	n	91	n	109
COCCCn1c(N)c(-c2nc3ccccc3n2C)c2nc3ccccc3nc21	n	n	n	n	n	62	n	59
N#Cc1ccc(OCC(=O)NNC(=S)NC(=O)C2CC2)cc1	n	n	x	n	n	106	n	102
O=C(c1ccc(CS(=O)c2ccccc2Cl)o1)N1CCN(c2ccccn2)CC1 (stereo unspecified)	n	n	n	n	n	n	x	x
OCC(CO)c1cnnc2ccccc12	x	n	x	x	x	x	x	x
COc1ccc(C(=O)NCCCN(C)CCCNC(=O)c2ccc(OC)cc2)cc1	n	n	n	n	n	n	x	x
CC(Sc1nc(-c2ccco2)nc2c1c(=O)n(C)c(=O)n2C)C(=O)O (stereo unspecified)	n	n	n	n	n	n	x	x
CCN(CC)C(=O)COc1c(-c2ccco2)oc2ccccc2c1=O	n	n	n	n	n	n	x	x
CCN(c1ccc(C(=O)CN2C(=O)NC3(CCOc4ccccc43)C2=O)cc1)S(C)(=O)=O (stereo unspecified)	n	n	x	n	n	n	x	x
N#Cc1c(NC(=O)CSc2nnc(-c3ccco3)n2-c2ccccc2)sc2c1CCC2	n	n	n	n	n	n	x	x
